The first data set has as its target CYP3A4 (Homo sapiens, UniProt P08684). The data set can be described thus: Inhibition of recombinant CYP3A4 (unknown origin) using BFC as substrate at 1 uM measured after 30 mins in presence of NADPH generating system by fluorescence assay relative to control. The class given is ADME. To be noted: recombinant CYP3A4, probe BFC. The method in brief:
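Recombinant human CYP3A4 incubated with test compound at 1 μM. 7-Benzyloxy-4-trifluoromethylcoumarin (BFC) was the probe substrate, with fluorescence read-out, reported as percent inhibition.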
Chain of CYP3A4 (P08684 whole entry): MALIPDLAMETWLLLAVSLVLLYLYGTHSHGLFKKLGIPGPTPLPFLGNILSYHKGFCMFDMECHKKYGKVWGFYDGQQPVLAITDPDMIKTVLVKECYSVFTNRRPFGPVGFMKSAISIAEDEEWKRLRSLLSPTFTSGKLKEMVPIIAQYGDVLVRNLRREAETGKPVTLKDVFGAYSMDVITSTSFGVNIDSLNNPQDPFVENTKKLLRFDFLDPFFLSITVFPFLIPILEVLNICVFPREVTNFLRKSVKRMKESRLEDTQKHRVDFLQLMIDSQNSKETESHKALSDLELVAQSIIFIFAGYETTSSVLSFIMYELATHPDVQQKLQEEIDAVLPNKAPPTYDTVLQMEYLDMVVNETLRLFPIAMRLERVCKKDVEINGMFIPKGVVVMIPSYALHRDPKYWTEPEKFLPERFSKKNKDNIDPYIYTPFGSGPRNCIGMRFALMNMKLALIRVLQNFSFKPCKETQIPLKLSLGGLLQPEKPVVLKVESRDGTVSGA
For orientation: inhibition means the drop in the measured response relative to a control, in per cent. As for `CCC[C@H](c1nc2ccc(Br)cc2c(=O)n1CC)N1CCNC(C)(C)C1`, the inhibition at 0.5 h, 1 µM turned out to be 72%.

In the case of `CCCC(c1nc2ccc(Br)cc2c(=O)n1CC)N1CCC(NC)CC1` (stereo unspecified), the inhibition at 0.5 h, 1 µM is 83%.

As to `CCCC(c1nc2ccccc2c(=O)n1CCOC)N1CCNCC1` (stereo unspecified), the inhibition at 0.5 h, 1 µM came out at 67%.

Take `CCCC(c1nc2ccccc2c(=O)n1CC)N1C[C@@H](C)N[C@@H](C)C1` (stereo partly specified): the inhibition at 0.5 h, 1 µM stood at 85%.

`CCCC(c1nc2ccc(NCC)cc2c(=O)n1CC)N1C[C@@H](C)N[C@@H](C)C1` (stereo partly specified): the inhibition at 0.5 h, 1 µM was determined as 69%.

In the case of `COCCn1c(CN2CCNCC2)nc2ccccc2c1=O`, the inhibition at 0.5 h, 1 µM was found to be 6%.

On to `CCC[C@@H](c1nc2ccncc2c(=O)n1CC)N1CCN[C@H](C)C1`, for which the inhibition at 0.5 h, 1 µM came to 15%.

For `CCC[C@@H](c1nc2ccc(Br)cc2c(=O)n1CC)N1CCN[C@H](C)C1`, the inhibition at 0.5 h, 1 µM stood at 21%.

Regarding `CCC[C@@H](c1nc2ccc(Br)cc2c(=O)n1CC)N1C[C@@H](C)N[C@@H](C)C1`, the inhibition at 0.5 h, 1 µM stood at 88%.

As to `CCC[C@@H](c1nc2ccc(Br)cc2c(=O)n1CC)N1CCN[C@@H](C)C1`, the inhibition at 0.5 h, 1 µM amounted to 33%.

Regarding `CCC[C@H](c1nc2ccncc2c(=O)n1CC)N1CCN[C@@H](C)C1`, the inhibition at 0.5 h, 1 µM came to 56%.

For the compound `CC(C)C[C@H](CN)CC(=O)O` [PREGABALIN], the inhibition at 0.5 h, 1 µM was 43%.

`CCCCC(c1nc2ccccc2c(=O)n1CCOC)N1C[C@@H](C)N[C@@H](C)C1` (stereo partly specified): the inhibition at 0.5 h, 1 µM amounted to 97%.

Turning to `COCCn1c(C(C)N2CCNCC2)nc2ccccc2c1=O` (stereo unspecified), the inhibition at 0.5 h, 1 µM turned out to be 0%.

Consider `COCCn1c(C(CC2CC2)N2C[C@@H](C)N[C@@H](C)C2)nc2ccccc2c1=O` (stereo partly specified), for which the inhibition at 0.5 h, 1 µM is 94%.

In the case of `CCCC(c1nc2ccccc2c(=O)n1C)N1C[C@@H](C)N[C@@H](C)C1` (stereo partly specified), the inhibition at 0.5 h, 1 µM was 80%.

Turning to `CCCC(c1nc2ccccc2c(=O)n1CCOC)N1C[C@@H](C)N[C@@H](C)C1` (stereo partly specified), the inhibition at 0.5 h, 1 µM was found to be 94%.

Another data set deals with Mus musculus. The data set can be described thus: Analgesic activity in CD1 mouse model of capsaicin-induced mechanical hypersensitivity assessed as reduction in mechanical hypersensitivity at 20 mg/kg, ip administered 30 mins prior to capsaicin stimulation and measured after 15 mins. To be noted: time 45 min, 0.75 h. It counts as functional. Also on record: scale not given: the % may be the effect or the level left. The method in brief:
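Male CD1 mice, 8–12 per group, given 20 mg/kg ip alongside vehicle and pregabalin comparator groups. Capsaicin test read out as percentage reduction in capsaicin-induced mechanical hypersensitivity.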
In the case of `CC(C)C[C@H](CN)CC(=O)O` [PREGABALIN], the Activity came out at 34%.

The target of the next data set is T1, Voltage-dependent calcium channel subunit alpha-2/delta-1 (Homo sapiens, UniProt P54289). Kind of data set: Displacement of [3H]-gabapentin from human Cav alpha2delta1 expressed in CHO-K1 cell membranes incubated for 60 mins by scintillation counting method. Also on record: species or system Membrane.
T1 sequence (P54289 25-956 limits assumed): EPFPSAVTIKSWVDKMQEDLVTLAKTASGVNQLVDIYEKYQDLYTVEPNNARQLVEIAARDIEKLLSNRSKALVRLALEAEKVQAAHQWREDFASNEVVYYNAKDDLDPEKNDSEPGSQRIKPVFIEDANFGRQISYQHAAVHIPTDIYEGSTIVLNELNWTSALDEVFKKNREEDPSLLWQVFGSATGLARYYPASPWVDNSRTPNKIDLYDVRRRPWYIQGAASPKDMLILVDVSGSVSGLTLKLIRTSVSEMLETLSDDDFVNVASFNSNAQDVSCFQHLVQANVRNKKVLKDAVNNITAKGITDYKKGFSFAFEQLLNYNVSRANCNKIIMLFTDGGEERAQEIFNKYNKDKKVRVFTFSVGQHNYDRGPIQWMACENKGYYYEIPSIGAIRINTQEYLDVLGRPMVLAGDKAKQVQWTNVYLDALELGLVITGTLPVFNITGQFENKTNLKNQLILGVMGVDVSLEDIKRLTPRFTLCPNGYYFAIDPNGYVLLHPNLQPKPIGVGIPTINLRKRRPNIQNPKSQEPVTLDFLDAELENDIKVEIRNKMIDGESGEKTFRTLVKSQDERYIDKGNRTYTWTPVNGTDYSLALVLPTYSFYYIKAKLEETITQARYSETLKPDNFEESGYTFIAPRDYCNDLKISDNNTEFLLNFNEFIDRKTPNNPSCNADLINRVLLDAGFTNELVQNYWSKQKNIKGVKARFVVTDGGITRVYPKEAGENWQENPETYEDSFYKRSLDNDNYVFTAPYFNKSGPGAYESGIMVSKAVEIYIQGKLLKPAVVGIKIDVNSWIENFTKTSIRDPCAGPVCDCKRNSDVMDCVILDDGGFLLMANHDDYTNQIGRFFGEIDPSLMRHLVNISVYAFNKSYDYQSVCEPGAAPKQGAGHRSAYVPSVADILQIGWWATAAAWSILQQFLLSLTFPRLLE
T1 sequence (P54289 957-1103 limits assumed): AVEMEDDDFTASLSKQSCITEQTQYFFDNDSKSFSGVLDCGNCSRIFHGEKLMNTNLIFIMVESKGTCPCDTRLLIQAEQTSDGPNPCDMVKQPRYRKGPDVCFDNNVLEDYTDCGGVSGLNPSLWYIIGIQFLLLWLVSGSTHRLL
Details: not given
The method in brief: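 Radioligand binding with [3H]-gabapentin on α2δ-1-enriched membranes from CHO-K1 cells expressing human Cav2.2/β3/α2δ1. Compounds were first screened at 10 μM. Ki was calculated for those giving more than 50% inhibition. Values are mean ± SD of two determinations.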
(Displacement assays read how much labelled ligand stays bound in the presence of the test substance.)
Usually Ki stands for the equilibrium dissociation constant of an inhibitor or competing ligand from its target. Turning to `CCC[C@H](c1nc2ccc(Br)cc2c(=O)n1CC)N1CCNC(C)(C)C1`, the Ki worked out at 1580 nM.

For `CCCC(c1nc2ccc(Br)cc2c(=O)n1CC)N1CCC(NC)CC1` (stereo unspecified), the Ki was found to be 436 nM.

In the case of `CCCC(c1nc2ccccc2c(=O)n1CCOC)N1CCNCC1` (stereo unspecified), the Ki is 638 nM.

Turning to `CCCC(c1nc2ccccc2c(=O)n1CC)N1C[C@@H](C)N[C@@H](C)C1` (stereo partly specified), the inhibitory constant (Ki) was found to be 36 nM.

In the case of `CCCC(c1nc2ccc(NCC)cc2c(=O)n1CC)N1C[C@@H](C)N[C@@H](C)C1` (stereo partly specified), the inhibition constant Ki was found to be 44 nM.

Turning to `COCCn1c(CN2CCNCC2)nc2ccccc2c1=O`, the Ki is above 10000 nM.

`CCC[C@@H](c1nc2ccncc2c(=O)n1CC)N1CCN[C@H](C)C1`: the Ki is above 1000 nM.

Consider `CCC[C@@H](c1nc2ccc(Br)cc2c(=O)n1CC)N1CCN[C@H](C)C1`, for which the inhibition constant Ki was above 1000 nM.

Consider `CCC[C@@H](c1nc2ccc(Br)cc2c(=O)n1CC)N1C[C@@H](C)N[C@@H](C)C1`, for which the Ki is 2900 nM.

For the compound `CCC[C@@H](c1nc2ccc(Br)cc2c(=O)n1CC)N1CCN[C@@H](C)C1`, the Ki was 479 nM.

Consider `CCC[C@H](c1nc2ccncc2c(=O)n1CC)N1CCN[C@@H](C)C1`, for which the Ki was determined as 27 nM.

For the compound `CCCCC(c1nc2ccccc2c(=O)n1CCOC)N1C[C@@H](C)N[C@@H](C)C1` (stereo partly specified), the Ki stood at 1340 nM.

With `COCCn1c(C(C)N2CCNCC2)nc2ccccc2c1=O` (stereo unspecified), the inhibition constant (Ki) was 4900 nM.

With `COCCn1c(C(CC2CC2)N2C[C@@H](C)N[C@@H](C)C2)nc2ccccc2c1=O` (stereo partly specified), the Ki came to 413 nM.

Take `CCCC(c1nc2ccccc2c(=O)n1C)N1C[C@@H](C)N[C@@H](C)C1` (stereo partly specified): the Ki came out at 73 nM.

`CCCC(c1nc2ccccc2c(=O)n1CCOC)N1C[C@@H](C)N[C@@H](C)C1` (stereo partly specified): the Ki was determined as 241 nM.

Test system in a further data set: not listed separately
The data set can be described thus: Induction of motor coordination impairment in CD1 mouse assessed as latency to fall at 20 mg/kg, ip measured upto 180 mins by rotarod test. It counts as organism-based. To be noted: in vivo, 3 h. The method in brief:
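Mice were dosed at 20 mg/kg ip, with vehicle and pregabalin groups run in the same paradigm. Latency to fall from the elevated rotating drum was recorded at 30, 120 and 180 min after administration.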
Regarding `CC(C)C[C@H](CN)CC(=O)O` [PREGABALIN], the Activity result is recorded as “Toxic”.

The next data set deals with T1, Voltage-dependent calcium channel subunit alpha-2/delta-1. Kind of data set: Displacement of [3H]-gabapentin from human Cav alpha2delta1 expressed in CHO-K1 cell membranes at 10 uM incubated for 60 mins by scintillation counting method relative to control. To be noted: Membrane. The method in brief: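 Human α2δ-1-enriched membranes from CHO-K1 cells stably expressing human Cav2.2/β3/α2δ1. Test compound at 10 μM competes with [3H]-gabapentin radioligand, and percent inhibition of specific binding is recorded. Compounds exceeding 50% inhibition go on to Ki determination, with Ki values given as the mean of two determinations.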
Regarding `COCCn1c(CN2CCNCC2)nc2ccccc2c1=O`, the inhibition was below 50%.

The values above are taken from ChEMBL document CHEMBL4823330, “Piperazinyl Bicyclic Derivatives as Selective Ligands of the α2δ-1 Subunit of Voltage-Gated Calcium Channels” (ACS Med Chem Lett, 2021).
